Shown are actives, neighbours in structure and some others; about 1.5% of the full set was active somewhere.
APJ antagonist: APJ receptor antagonism. P35414. CHO-K1 APJ beta-arrestin complementation, luminescence. inhibition, % at 20 µM. 330,000 compounds, 0.32% hits;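 active = inhibition above about 40% at 20 µM, limit read from the data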;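 note: cells challenged with 10 nM apelin-13 agonist together with compound; plate controls were apelin-13 plus DMSO wells for no effect and DMSO wells lacking apelin-13 for full effect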
Target sequence (P35414 whole entry, looked up): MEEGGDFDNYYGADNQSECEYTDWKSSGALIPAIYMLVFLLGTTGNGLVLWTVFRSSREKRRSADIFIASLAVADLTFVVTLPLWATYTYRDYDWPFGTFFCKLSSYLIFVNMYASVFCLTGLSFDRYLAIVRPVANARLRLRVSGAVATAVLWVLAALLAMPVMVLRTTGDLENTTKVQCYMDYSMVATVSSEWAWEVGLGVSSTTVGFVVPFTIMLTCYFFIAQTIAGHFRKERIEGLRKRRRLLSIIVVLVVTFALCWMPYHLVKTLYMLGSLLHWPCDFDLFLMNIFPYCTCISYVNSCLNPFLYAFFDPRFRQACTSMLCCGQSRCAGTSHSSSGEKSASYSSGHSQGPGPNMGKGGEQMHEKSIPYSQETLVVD
m5-HT2A agonist: mouse HTR2A agonism via beta-arrestin recruitment; 360,000 compounds, 0.66% hits; CHO-K1 mHTR2A beta-arrestin complementation, luminescence; percent of 30 µM serotonin response; activation, % at 7.6 µM;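 active = activation above a run cutoff, the mean activation of all tested compounds plus 3 SD, cut at about 14% in these data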;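 note: 0% = plate median of compound wells and 100% = 30 µM serotonin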
NTR1 agonist: agonists of human neurotensin receptor NTR1 | AID 493036 | 330,000 compounds, 0.17% hits | NTR1-U2OS beta-arrestin-GFP spot imaging, agonist mode | activation, % at 20 µM;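 active = activation at or above 40% of the spot to cytoplasm intensity ratio, with at least 20 cells analyzed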;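 note: 0% = DMSO without peptide and 100% = 100 nM NTR1 peptide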
CCR6 antagonist: antagonists of human CCR6 receptor; P51684; CHO-K1 CCR6 PathHunter beta-arrestin, luminescence, CCL20-stimulated; inhibition, % at 20 µM; 340,000 compounds, 0.49% hits;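 active = compounds whose inhibition of the agonist-driven luminescence signal at 20 µM reaches about 50%, limit read from the data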;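 note: cells stimulated with CCL20 at 14 nM final; plate controls were DMSO with CCL20 for no effect and DMSO without agonist for full effect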
APJ agonist: agonists of human APJ apelin receptor. CHO-K1 APJ PathHunter beta-arrestin, luminescence; 0% DMSO wells, 100% apelin. 330,000 compounds, 0.11% hits. P35414. AID 2520. activation, % at 20 µM;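 active = activation more than six SD over the plate average, tested at 20 µM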;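 note: 0% = DMSO alone and 100% = apelin-13 at 10 nM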
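Material: engineered CHO-K1 APJ arrestin reporter cells; amount: 1000 CHO-K1 reporter cells seeded per well; incubation: compound stimulation 90 min at 25 °C, detection 60 min; signal: luminescent beta-gal fragment complementation, chemiluminescent substrate; read-out basis: APJ agonist activity; controls: DMSO-only wells as negative, 10 nM Apelin-13 as positive control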
CXCR6 inh: blocks human CXCR6 beta-arrestin recruitment. O00574. CHO-K1 PathHunter CXCR6 beta-arrestin, luminescence. inhibition, % at 20 µM. 360,000 compounds, 0.36% hits. AID 602244; in the data active = inhibition above about 34%, passing the limit was not always enough;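 note: antagonist mode with CXCL16 agonist at 10 nM final; 0% = 10 nM CXCL16 with DMSO and 100% = unstimulated wells without agonist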
Target sequence (O00574 whole entry, looked up): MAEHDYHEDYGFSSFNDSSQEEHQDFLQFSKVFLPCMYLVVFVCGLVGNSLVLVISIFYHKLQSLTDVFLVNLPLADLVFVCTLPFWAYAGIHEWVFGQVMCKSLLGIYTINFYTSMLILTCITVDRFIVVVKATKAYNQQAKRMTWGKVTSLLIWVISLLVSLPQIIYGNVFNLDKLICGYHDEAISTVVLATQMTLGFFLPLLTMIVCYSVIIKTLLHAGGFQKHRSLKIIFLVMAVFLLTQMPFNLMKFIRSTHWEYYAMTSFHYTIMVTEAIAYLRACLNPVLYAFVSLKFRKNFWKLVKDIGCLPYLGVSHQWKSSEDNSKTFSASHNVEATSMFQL
OPRM1 ag: activates human mu opioid receptor in HTR2A counterscreen | shares compounds with m5-HT2A agonist | U2OS OPRM1 beta-arrestin PathHunter, luminescence; DMSO 0%, DAMGO 9.3 µM 100% | activation, % at 9.3 µM | 2,300 compounds, 5.3% hits;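 active = mean activation above the mean of DMSO-only wells plus 3 SD, cut at about 0.5% in these data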
m5-HT2A ag conf: confirmation of mouse HTR2A serotonin receptor agonists | shares compounds with m5-HT2A agonist | activation, % at 7.6 µM | 2,300 compounds, 19% hits | CHO-K1 PathHunter beta-arrestin recruitment, luminescence; DMSO 0%, 30 µM serotonin 100%;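 active = mean activation across triplicates above the hit threshold derived in the original primary screen, cut at about 15% in these data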
* = called active by the depositor.

For Cc1ccc(NC(=O)CN2CCN(C(=O)c3ccco3)CC2)cc1 the results were APJ antagonist 4.2, m5-HT2A agonist -0.7, NTR1 agonist 0.8, CCR6 antagonist 9.7, APJ agonist 1.9 and CXCR6 inh -0.2.
Screening O=C(O)c1cccc(N2C(=O)c3cccc(Oc4ccc(Cl)cc4)c3C2=O)c1 returned APJ antagonist 7.7, m5-HT2A agonist 7.9, NTR1 agonist 0.4, CCR6 antagonist 3.4, APJ agonist -4.1 and CXCR6 inh -0.3.
COc1ccc(CC(=O)Nc2cc(C)on2)cc1OC was read as APJ antagonist 3.5, m5-HT2A agonist 14.7*, NTR1 agonist -2.2, CCR6 antagonist -5.1, APJ agonist -4.8, CXCR6 inh 7.9, OPRM1 ag -0.8 and m5-HT2A ag conf -1.5.
Screening COc1cccc(-c2nc(CN3CCN(C(=O)c4ccco4)CC3)c(C)o2)c1OC returned m5-HT2A agonist 14.8*, CXCR6 inh 7.8, OPRM1 ag -0.7 and m5-HT2A ag conf 42.9*.
Screening COc1ccc(S(=O)(=O)N(C)CC(=O)N2CCCCC2)cc1Cl returned APJ antagonist 16.0, m5-HT2A agonist 14.5*, NTR1 agonist 1.1, CCR6 antagonist 12.9, APJ agonist -2.6, CXCR6 inh -5.5, OPRM1 ag -0.5 and m5-HT2A ag conf -0.7.
For O=C(COC(=O)c1ccco1)Nc1cccc(S(=O)(=O)N2CCOCC2)c1 the results were m5-HT2A agonist 5.1 and CXCR6 inh 1.6.
Screening CNc1cccnc1C=NNC(N)=S returned m5-HT2A agonist 15.0*, CCR6 antagonist 2.4, CXCR6 inh -18.2, OPRM1 ag -1.0 and m5-HT2A ag conf -2.7.
Screening Cc1cccc(N2CCN(c3ccc(N4C(=O)CCCC4=O)cc3[N+](=O)[O-])CC2)c1C returned APJ antagonist 8.4, m5-HT2A agonist -2.8, NTR1 agonist 2.0, CCR6 antagonist 26.2, APJ agonist -4.4 and CXCR6 inh -1.7.
Cc1ccc([C@@H]2CC=C(C(=O)O)[C@H](c3ccc(C(C)(C)C)cc3)N2S(=O)(=O)c2ccc(C)cc2)cc1 was read as APJ antagonist -9.3, m5-HT2A agonist 24.1*, NTR1 agonist 8.1, CCR6 antagonist -11.9, APJ agonist 0.7, CXCR6 inh -8.6, OPRM1 ag -0.3 and m5-HT2A ag conf 6.8.
Clc1cccc(Cl)c1/C=C/c1nc2ccccc2[nH]1 was read as APJ antagonist -1.9, m5-HT2A agonist -8.8, NTR1 agonist 15.0, CCR6 antagonist -4.0, APJ agonist 2.8 and CXCR6 inh -5.0.
For Cc1cc(OC(C)C(=O)N(Cc2ccco2)C2CCS(=O)(=O)C2)cc(C)c1Cl (centres undefined) the results were APJ antagonist -1.8, m5-HT2A agonist 16.9*, NTR1 agonist 8.8, CCR6 antagonist 3.5, APJ agonist -2.7, CXCR6 inh 2.4, OPRM1 ag -0.7 and m5-HT2A ag conf -0.8.
Screening CC(CN1CCCCC1)OC(=O)/C=C/c1ccccc1 (centres undefined) returned APJ antagonist -14.1, m5-HT2A agonist 17.4*, NTR1 agonist 0.4, CCR6 antagonist 3.2, APJ agonist -5.3, CXCR6 inh -9.7, OPRM1 ag -0.5 and m5-HT2A ag conf 1.4.
For CCCCc1c(C)nn(-c2nnc3c4ccccc4n(CC)c3n2)c1C the results were APJ antagonist -2.1, m5-HT2A agonist 14.6*, NTR1 agonist 15.8, CCR6 antagonist 0.9, APJ agonist 9.5, CXCR6 inh 2.4, OPRM1 ag 0.4 and m5-HT2A ag conf 4.7.
`COc1ccc(NC(=O)c2ccc(CNc3c(N4CCCC4)c(=O)c3=O)cc2)cc1Cl` gave APJ antagonist 3.7, m5-HT2A agonist -3.5, NTR1 agonist 0.9, CCR6 antagonist 5.8, APJ agonist -0.8 and CXCR6 inh -1.6.
For CCc1ccc(S(=O)(=O)/N=C2\C=C(Nc3ccc(C(=O)O)cc3)C(=O)c3ccccc32)cc1 the results were APJ antagonist 0.7, m5-HT2A agonist -2.4, NTR1 agonist 3.3, CCR6 antagonist 16.4, APJ agonist -3.6 and CXCR6 inh 14.1.
Screening COc1ccc(CCN2CC(C(=O)NCCCn3nc(C)cc3C)CCC2=O)cc1 (centres undefined) returned APJ antagonist 6.7, m5-HT2A agonist 18.3*, NTR1 agonist -0.8, CCR6 antagonist 2.2, APJ agonist -1.2, CXCR6 inh -3.0, OPRM1 ag -0.3 and m5-HT2A ag conf 2.2.
Screening COc1cc2c(cc1OC)CN(c1nc(CN3CCCC3)nc3sc(C)c(C)c13)CC2 returned APJ antagonist -15.8, m5-HT2A agonist 35.3*, NTR1 agonist 0.4, CCR6 antagonist -28.1, APJ agonist 1.6, CXCR6 inh -4.8, OPRM1 ag -0.8 and m5-HT2A ag conf 31.8*.
C=CCNC(=S)N1CCC(Cc2ccccc2)CC1 was read as APJ antagonist -8.1, m5-HT2A agonist -5.1, NTR1 agonist 0.3, CCR6 antagonist 13.3, APJ agonist 7.2 and CXCR6 inh -10.1.
Screening Cn1c(=O)c2c(nc(Oc3ccccc3N)n2C)n(C)c1=O returned APJ antagonist 11.9, m5-HT2A agonist 16.0*, NTR1 agonist 1.8, CCR6 antagonist -18.5, APJ agonist 1.9, CXCR6 inh -2.0, OPRM1 ag -0.3 and m5-HT2A ag conf -3.5.
`CCc1nc2ccc(C(=O)N3CCNC(=O)C3)cn2c1N(C)CCC(C)C` gave m5-HT2A agonist -2.2 and CXCR6 inh -6.2.
Screening COc1cc([N+](=O)[O-])ccc1NC(=O)Oc1ccc(NC(C)=O)cc1 returned APJ antagonist 1.8, m5-HT2A agonist -3.4, NTR1 agonist -1.0, CCR6 antagonist -1.0, APJ agonist 4.3 and CXCR6 inh 0.6.
For CCOC(=O)c1ccccc1NC(=O)c1ccc2c(SCC(=O)O)c3c(nc2c1)CCCC3 the results were APJ antagonist 14.7, m5-HT2A agonist 15.0*, NTR1 agonist 1.9, CCR6 antagonist 8.5, APJ agonist -2.7, CXCR6 inh 1.9, OPRM1 ag -0.6 and m5-HT2A ag conf -0.8.
For CCOc1ccc(N2C(=O)CC(NCCc3c[nH]c4ccccc34)C2=O)cc1 (centres undefined) the results were APJ antagonist -17.3, m5-HT2A agonist 18.9*, NTR1 agonist -1.3, CCR6 antagonist -7.1, APJ agonist -1.1, CXCR6 inh 2.9, OPRM1 ag -0.4 and m5-HT2A ag conf -1.8.
Cc1ccc(S(=O)(=O)N2CCCCC2)cc1NS(=O)(=O)c1ccc(Cl)c(C(=O)O)c1 was read as APJ antagonist -6.9, m5-HT2A agonist 17.3*, NTR1 agonist 0.6, CCR6 antagonist 2.2, APJ agonist -2.9, CXCR6 inh -0.3, OPRM1 ag -0.5 and m5-HT2A ag conf 1.1.

Screening results as filed in PubChem BioAssay.
